Broadly, the IC50 is the midpoint of a concentration-inhibition curve. Usually IC90 stands for the concentration needed for an effect of 90%. By CC50 is commonly meant the concentration at which the toxic effect on the cells reaches its halfway point.

Experimental findings from ChEMBL document CHEMBL1157858, “Synthesis and antituberculosis activity of some N-pyridyl-N'-thiazolylhydrazine derivatives” (Eur J Med Chem, 2010) are described below.

The test system of data set [1] is Mycobacterium tuberculosis. The data set is described as follows: Antitubercular activity against Mycobacterium tuberculosis H37Rv by Alamar blue assay. The data set is classed as functional, organism-based. The method in brief:
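M. tuberculosis H37Rv (ATCC 27294) grown in BACTEC 12B medium and tested by Microplate Alamar Blue Assay. Ten 2-fold dilutions, typically from 100 to 0.19. IC90 is the concentration giving a 90% drop in fluorescence relative to controls.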
For orientation: Alamar Blue is a resazurin reagent that responds to reducing activity.

Data set [2] can be described thus: Cytotoxicity against african green monkey Vero cells after 72 hrs by cell titer-glo assay. The data set is classed as cell-based. The settings on record: chlorocebus sabaeus. The method in brief: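 Vero cells, run alongside the TB dose-response assay; compound exposure 72 h, then viability read by ATP-based luminescence (CellTiter-Glo). CC50 taken from the dose–response curve by curve fitting.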
For orientation: ATP-based viability assays read luminescence as a measure of living cells.

Data set [3] in a line: Selectivity index, ratio of CC50 for african green monkey Vero cells to IC90 for Mycobacterium tuberculosis H37Rv. The conditions noted are these: read-out: Selectivity Index. It counts as toxicity, cell-based. The method in brief: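 Vero cells run in parallel with the TB dose-response assay. Viability is read after 72 h exposure by CellTiter-Glo luminescence, which quantifies cellular ATP. CC50 is fitted from the dose-response curve. IC90 for H37Rv comes from the MABA fluorescence readout, as a 90% reduction relative to controls.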

Converted amounts (≈) assume the structure as drawn. Some results are limits rather than exact numbers.

For the compound `COc1ccc(O)c(-c2csc(N/N=C(\C)c3ccncc3)n2)c1`, in data set [1], the IC50 was more than 100 µg/mL and the IC90 was more than 100 µg/mL.
`C/C(=N\Nc1nc(-c2cccs2)cs1)c1ccccn1`: in data set [1], 48.4 µg/mL (≈ 161 µM) corresponded to half-maximal inhibition (IC50) and the 90% effect level (IC90) was put at 55.2 µg/mL (≈ 184 µM).
The matching figures for `C/C(=N\Nc1nc(-c2cccs2)cs1)c1cccnc1`: 92.2 µg/mL (≈ 307 µM) and more than 100 µg/mL.
The matching figures for `C/C(=N\Nc1nc(-c2cccs2)cs1)c1ccncc1`: more than 100 µg/mL and more than 100 µg/mL.
`COc1ccc(O)c(-c2csc(N/N=C(\C)c3ccccn3)n2)c1`: in data set [1], the IC50 was found to be 6.22 µg/mL (≈ 18.3 µM) and the IC90 turned out to be 6.78 µg/mL (≈ 19.9 µM). Also, the CC50 at 72 h in data set [2] is more than 40 µg/mL. Further, in data set [3], the selectivity ratio is more than 5.89.
In data set [1], `COc1ccc(O)c(-c2csc(N/N=C(\C)c3cccnc3)n2)c1` came in with an IC50 of more than 100 µg/mL and an IC90 of more than 100 µg/mL.
